Source: ChEMBL document CHEMBL3414544, “PAINS in the assay: chemical mechanisms of assay interference and promiscuous enzymatic inhibition observed during a sulfhydryl-scavenging HTS” (J Med Chem, 2015)
pIC50: −log10 of the molar value. Calls of active or inactive are those of the source. Unless noted, the calls are words filed in the database; no cut-off is given here.

What was measured:
[1] = target: T1, Histone acetyltransferase RTT109 (Saccharomyces cerevisiae (strain ATCC 204508 / S288c) (Baker's yeast)) (UniProt Q07794); assay: Inhibition of Vps75-stimulated recombinant Saccharomyces cerevisiae histone acetyltransferase Rtt109 assessed as H3K56 acetylated product at […] after 45 mins by Slot bolt inhibiton assay
T1 sequence (whole entry): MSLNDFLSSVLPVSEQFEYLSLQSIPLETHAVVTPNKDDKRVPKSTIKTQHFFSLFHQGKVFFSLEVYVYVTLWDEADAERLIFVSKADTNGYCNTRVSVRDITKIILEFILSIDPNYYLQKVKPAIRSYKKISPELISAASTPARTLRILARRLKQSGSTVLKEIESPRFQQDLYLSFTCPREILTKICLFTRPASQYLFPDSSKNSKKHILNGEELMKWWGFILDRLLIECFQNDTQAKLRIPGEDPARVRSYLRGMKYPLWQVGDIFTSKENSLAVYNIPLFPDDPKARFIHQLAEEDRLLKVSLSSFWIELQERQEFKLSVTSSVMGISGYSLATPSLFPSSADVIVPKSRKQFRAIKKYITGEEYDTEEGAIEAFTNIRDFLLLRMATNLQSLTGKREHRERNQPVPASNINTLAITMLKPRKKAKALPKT

[2] = target: T1, Histone acetyltransferase RTT109 (Saccharomyces cerevisiae (strain ATCC 204508 / S288c) (Baker's yeast)); assay: Inhibition of Vps75-stimulated recombinant Saccharomyces cerevisiae histone acetyltransferase Rtt109 assessed as H3K27 acetylated product at […] after 45 mins by Slot bolt inhibiton assay
[3] = Fluorescence quenching assessed as fluorescence signal reduction at 10 uM after 10 mins; type: physicochemical
Method in brief: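 CPM (20 μM final) and CoA (5 μM final) reacted to completion in assay buffer (stable plateau, usually ~5 min); adduct solution added to wells preplated with compound; shaken 5 min, equilibrated 5 min at room temperature; fluorescence intensity read as percent signal reduction versus DMSO controls. Flagged as quencher at >20% signal reduction at 10 μM final compound.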

[4] = Fluorescence quenching in HTS buffer assessed as fluorescence signal reduction at 10 uM after 10 mins; type: physicochemical
[5] = Fluorescence quenching in HTS buffer with […] CoA assessed as fluorescence signal reduction at 10 uM after 10 mins; type: physicochemical
[6] = target: T2, Histone acetyltransferase p300 (Homo sapiens, UniProt Q09472); assay: Inhibition of recombinant histone acetyltransferase p300 (unknown origin) using dH3-H4 tetramer and [3H]-acetyl-CoA assessed as acetate incorporation […] by liquid scintillation counting; conditions: for pIC50: read-out: IC50
[7] = target: Histone acetyltransferase GCN5 (Saccharomyces cerevisiae S288c, UniProt Q03330); assay: Inhibition of yeast histone acetyltransferase Gcn5-Ada2-Ada3 complex using tetramer and [3H]-acetyl-CoA assessed as acetate incorporation after 30 mins by liquid scintillation counting; conditions: for pIC50: read-out: IC50
[8] = target: T1, Histone acetyltransferase RTT109 (Saccharomyces cerevisiae (strain ATCC 204508 / S288c) (Baker's yeast)); assay: Inhibition of Vps75-stimulated recombinant Saccharomyces cerevisiae histone acetyltransferase Rtt109 using [3H]-acetyl-CoA assessed as acetate incorporation […] by liquid scintillation counting in presence of 1 mM DTT
[9] = target: Histone acetyltransferase GCN5 (Saccharomyces cerevisiae S288c) (UniProt Q03330); assay: Inhibition of yeast histone acetyltransferase Gcn5-Ada2-Ada3 complex using tetramer and [3H]-acetyl-CoA assessed as acetate incorporation […] by liquid scintillation counting in presence of 1 mM DTT
[10] = Fluorescence quenching in HTS buffer with 20 uM 7-diethylamino-3-(4'-maleimidyl-phenyl)-4-methylcoumarin assessed as fluorescence signal reduction at 10 uM after 10 mins; type: physicochemical
[11] = target: T2, Histone acetyltransferase p300; assay: Inhibition of recombinant histone acetyltransferase p300 (unknown origin) using dH3-H4 tetramer and [3H]-acetyl-CoA assessed as acetate incorporation after 5 mins by liquid scintillation counting in presence of 1 mM DTT
[12] = target: T3, Histone acetyltransferase RTT109 (Saccharomyces cerevisiae (strain ATCC 204508 / S288c) (Baker's yeast), UniProt Q07794); assay: Inhibition of Vps75-stimulated recombinant Saccharomyces cerevisiae histone acetyltransferase Rtt109 using Asf1-dH3-H4 as substrate assessed as coenzyme A production after 45 mins by CPM based HTS assay; conditions: for pIC50: read-out: IC50
T3 sequence (Q07794 whole entry): T1 sequence (whole entry)
Method in brief: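 Recombinant Rtt109–Vps75 at 50 nM, with Asf1–dH3–H4 as substrate and acetyl-CoA as acetyl donor. Buffer contained freshly prepared 0.01% Triton X-100. The CoA product was detected by fluorescence of its CPM adduct. Plates had Z′ ≥0.5. IC50 came from a four-parameter variable-slope fit.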

[13] = target: T3, Histone acetyltransferase RTT109; assay: Inhibition of Vps75-stimulated recombinant Saccharomyces cerevisiae histone acetyltransferase Rtt109 using [3H]-acetyl-CoA assessed as acetate incorporation after 30 mins by liquid scintillation counting; conditions: for pIC50: read-out: IC50
[14] = target: T4, Lupus La protein (Homo sapiens) (UniProt P05455); assay: Induction of thiol reactivity with La protein (unknown origin) using […] assessed as protein reactivity by ALARM NMR
T4 sequence (whole entry): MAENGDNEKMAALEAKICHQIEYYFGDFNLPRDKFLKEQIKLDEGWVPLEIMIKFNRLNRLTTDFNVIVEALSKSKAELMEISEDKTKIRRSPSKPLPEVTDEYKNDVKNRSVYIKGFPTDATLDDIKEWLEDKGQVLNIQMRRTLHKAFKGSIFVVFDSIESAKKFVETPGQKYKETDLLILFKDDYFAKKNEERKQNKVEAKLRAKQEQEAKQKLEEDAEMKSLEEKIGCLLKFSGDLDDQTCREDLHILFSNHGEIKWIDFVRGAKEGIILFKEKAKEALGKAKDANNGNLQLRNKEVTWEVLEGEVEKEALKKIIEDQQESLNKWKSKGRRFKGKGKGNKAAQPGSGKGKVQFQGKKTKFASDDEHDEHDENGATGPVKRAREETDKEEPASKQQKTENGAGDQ
Method in brief: (§1)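 ALARM NMR with recombinant La antigen expressed in E. coli Rosetta, 15N-labelled and 13C-labelled at Leu/Ile δ-methyl and Val γ-methyl groups; protein pre-reduced with 20 mM DTT then dialysed DTT-free under N2.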

[15] = target: T4, Lupus La protein (Homo sapiens); assay: Induction of thiol reactivity with La protein (unknown origin) using […] assessed as protein reactivity by ALARM NMR in presence of 20 mM DTT; method in brief: as §1
[16] = Chemical stability of the compound in HTS buffer assessed as GSH adduct formation measured as retention time after 5 mins by UPLC-MS analysis; type: physicochemical
Method in brief: (§2)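 Compound (typically 0.5 mM final) incubated in HTS buffer (pH 8.0) for 5, 15 or 30 min, then reduced glutathione added (2 equiv per 1 equiv compound); aliquots analysed by UPLC–MS (BEH C18 column, ELS and 254 nm traces) 5 min after GSH addition, and the same sample re-analysed 15 min later. HTS-like conditions but 5% DMSO, no detergent.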

[17] = Chemical stability of the compound in HTS buffer assessed as GSH adduct formation measured as retention time after 15 mins by UPLC-MS analysis; type: physicochemical; conditions: 0.25 h; method in brief: as §2

Sequence of Histone acetyltransferase GCN5 (Q03330 whole entry): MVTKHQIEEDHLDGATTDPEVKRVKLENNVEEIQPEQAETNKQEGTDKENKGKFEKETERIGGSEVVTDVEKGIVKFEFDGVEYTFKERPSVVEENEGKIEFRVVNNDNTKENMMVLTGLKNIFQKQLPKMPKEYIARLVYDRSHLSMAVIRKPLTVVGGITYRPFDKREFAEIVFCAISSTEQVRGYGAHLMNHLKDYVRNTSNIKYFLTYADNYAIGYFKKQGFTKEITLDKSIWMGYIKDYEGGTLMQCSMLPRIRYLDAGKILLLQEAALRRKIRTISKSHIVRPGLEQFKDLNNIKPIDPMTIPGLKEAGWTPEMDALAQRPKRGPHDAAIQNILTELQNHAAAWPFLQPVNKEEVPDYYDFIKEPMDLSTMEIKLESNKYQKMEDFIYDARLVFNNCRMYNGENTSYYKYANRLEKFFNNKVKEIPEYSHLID
Sequence of Histone acetyltransferase GCN5 (Saccharomyces cerevisiae S288c) (Q03330 whole entry): as above
T2 sequence (Q09472 whole entry): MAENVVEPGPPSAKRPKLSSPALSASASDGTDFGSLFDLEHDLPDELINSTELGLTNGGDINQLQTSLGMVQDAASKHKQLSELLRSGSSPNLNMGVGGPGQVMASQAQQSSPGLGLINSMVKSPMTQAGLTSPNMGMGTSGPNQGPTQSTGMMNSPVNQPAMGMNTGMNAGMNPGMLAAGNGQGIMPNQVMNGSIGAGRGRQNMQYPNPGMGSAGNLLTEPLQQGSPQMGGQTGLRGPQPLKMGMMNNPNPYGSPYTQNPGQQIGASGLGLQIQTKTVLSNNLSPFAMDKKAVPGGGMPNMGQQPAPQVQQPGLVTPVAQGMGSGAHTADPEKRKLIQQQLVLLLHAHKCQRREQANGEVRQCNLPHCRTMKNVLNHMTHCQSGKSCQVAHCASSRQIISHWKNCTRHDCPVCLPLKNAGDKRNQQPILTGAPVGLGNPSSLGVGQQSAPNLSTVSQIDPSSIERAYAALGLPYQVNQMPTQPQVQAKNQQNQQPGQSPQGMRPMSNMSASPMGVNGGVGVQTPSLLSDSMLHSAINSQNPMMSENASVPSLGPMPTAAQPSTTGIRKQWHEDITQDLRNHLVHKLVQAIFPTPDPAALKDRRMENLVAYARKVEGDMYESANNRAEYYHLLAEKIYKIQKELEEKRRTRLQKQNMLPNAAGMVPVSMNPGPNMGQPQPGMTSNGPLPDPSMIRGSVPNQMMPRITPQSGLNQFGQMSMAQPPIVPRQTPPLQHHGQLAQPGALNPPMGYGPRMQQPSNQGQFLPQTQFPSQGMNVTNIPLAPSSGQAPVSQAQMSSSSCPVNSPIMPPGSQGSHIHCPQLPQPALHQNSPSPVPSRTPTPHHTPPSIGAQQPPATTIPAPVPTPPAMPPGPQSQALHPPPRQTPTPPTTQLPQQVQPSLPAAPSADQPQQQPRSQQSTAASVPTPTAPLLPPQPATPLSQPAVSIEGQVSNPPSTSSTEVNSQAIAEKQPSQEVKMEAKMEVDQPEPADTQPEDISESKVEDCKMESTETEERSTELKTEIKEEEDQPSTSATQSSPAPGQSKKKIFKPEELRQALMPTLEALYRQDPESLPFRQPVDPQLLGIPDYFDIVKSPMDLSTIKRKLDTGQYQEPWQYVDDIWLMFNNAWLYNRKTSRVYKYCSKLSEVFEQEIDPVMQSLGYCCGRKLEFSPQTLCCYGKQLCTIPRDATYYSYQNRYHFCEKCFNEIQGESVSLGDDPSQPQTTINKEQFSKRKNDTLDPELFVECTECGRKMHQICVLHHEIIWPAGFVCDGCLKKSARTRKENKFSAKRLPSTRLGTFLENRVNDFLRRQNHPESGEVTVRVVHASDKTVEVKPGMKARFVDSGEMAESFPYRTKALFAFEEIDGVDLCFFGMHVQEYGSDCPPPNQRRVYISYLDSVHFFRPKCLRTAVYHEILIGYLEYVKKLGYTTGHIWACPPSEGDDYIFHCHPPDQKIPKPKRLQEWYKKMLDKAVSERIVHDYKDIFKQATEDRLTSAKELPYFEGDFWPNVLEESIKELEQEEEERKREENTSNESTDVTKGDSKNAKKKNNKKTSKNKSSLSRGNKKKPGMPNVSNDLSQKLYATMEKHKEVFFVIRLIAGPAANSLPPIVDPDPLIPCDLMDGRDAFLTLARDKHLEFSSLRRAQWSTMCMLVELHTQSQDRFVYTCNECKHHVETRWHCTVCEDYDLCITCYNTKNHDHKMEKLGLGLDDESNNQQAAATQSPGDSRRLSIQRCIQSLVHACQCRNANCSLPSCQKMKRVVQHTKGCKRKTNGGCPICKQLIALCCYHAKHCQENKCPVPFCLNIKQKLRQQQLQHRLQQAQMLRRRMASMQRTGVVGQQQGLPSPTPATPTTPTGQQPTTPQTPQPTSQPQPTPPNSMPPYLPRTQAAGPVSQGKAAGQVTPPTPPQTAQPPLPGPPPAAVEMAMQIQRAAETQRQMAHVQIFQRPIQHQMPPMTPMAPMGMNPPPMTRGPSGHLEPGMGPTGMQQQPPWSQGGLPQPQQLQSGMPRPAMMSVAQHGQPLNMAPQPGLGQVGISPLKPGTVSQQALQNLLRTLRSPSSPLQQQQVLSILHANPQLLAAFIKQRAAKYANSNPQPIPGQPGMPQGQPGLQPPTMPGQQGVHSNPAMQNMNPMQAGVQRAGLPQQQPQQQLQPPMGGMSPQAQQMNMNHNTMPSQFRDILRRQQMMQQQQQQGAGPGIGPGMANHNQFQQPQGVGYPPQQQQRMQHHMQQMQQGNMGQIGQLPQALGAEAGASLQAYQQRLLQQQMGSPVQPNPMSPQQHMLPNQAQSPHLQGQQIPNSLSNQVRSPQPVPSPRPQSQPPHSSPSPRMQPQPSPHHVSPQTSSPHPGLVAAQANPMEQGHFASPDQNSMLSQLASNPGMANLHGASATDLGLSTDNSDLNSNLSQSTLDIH

Structure (SMILES) | Activity [1] | Activity [2] | Activity [3] | Activity [4] | Activity [5] | pIC50 [6] | pIC50 [7] | Activity [8] | Activity [9] | Activity [10] | Activity [11] | other results
COc1ccc(-c2nnc(SC3CC(=O)N(c4ccc(Cl)cc4)C3=O)[nH]2)cc1 (stereo not given) | Active | Active | Not Active | Not Active | Not Active | 5.55 | 5.17 | Active | Active | Not Active | Active | 
O=S1(=O)C=C(Sc2nnnn2-c2ccccc2)c2ccccc21 | Active | Active | Not Active | Not Active | Not Active |  | 4.70 | Active | Active | Not Active | Active | 
OC(Cn1cncn1)(Cn1cncn1)c1ccc(F)cc1F [FLUCONAZOLE] |  |  |  |  |  |  |  | inactive | inactive |  | inactive | IC50 [12]: Not Active; IC50 [13]: Not Active; IC50 [6]: Not Active; IC50 [7]: Not Active
O=S1(=O)C=C(Sc2nnc(-c3ccccc3)o2)c2ccccc21 | Active | Active | Not Active | Not Active | Not Active | 4.96 | 4.96 | Active | Active | Not Active | Active | 
O=S1(=O)C=C(Sc2nnc(-c3ccncc3)o2)c2ccccc21 | Active | Active | Not Active | Not Active | Not Active | 5.21 | 5.43 | Active | Active | Not Active | Active | 
O=S(=O)(Nc1cc(Sc2ncn[nH]2)c(O)c2ccccc12)c1ccc2ccccc2c1 | Active | Active |  |  |  |  |  | Active | Active |  | Active | Activity [14]: Active; Activity [15]: inactive
CCN(CC)c1ccc2c(C)c(-c3ccc(N4C(=O)C=CC4=O)cc3)c(=O)oc2c1 |  |  |  |  |  | 6.59 | 5.96 | Active | Active |  | Active | pIC50 [13]: 6.59
Cc1ccc(-c2nc(N)s[n+]2-c2ccccc2)cc1.[Br-] | Active | Active | Not Active | Not Active | Not Active | 5.74 | 5.28 | Active | Active | Not Active | Active | 
C=C(C)[C@@H](CC=C(C)C)C[C@@]12C[C@@H](CC=C(C)C)C(C)(C)[C@@](CC=C(C)C)(C(=O)C(C(=O)c3ccc(O)c(O)c3)=C1O)C2=O [GARCINOL] |  |  |  |  |  | 5.77 | 5.59 | inactive | inactive |  | inactive | 
O=S(=O)(Nc1cc(Sc2nc[nH]n2)c(O)c2ccccc12)c1ccc(Br)cc1 | Active | Active | Not Active | Not Active | Not Active | 5.96 | 5.28 | Active | Active | Not Active | Active | 
Cc1ccc(N2C(=O)CC(Sc3nncn3-c3ccccc3)C2=O)cc1 (stereo not given) | Active | Active | Not Active | Not Active | Not Active | 5.01 | 4.57 | Active | Active | Not Active | Active | pIC50 [12]: 4.96; pIC50 [13]: 5.07
O=S(=O)(Nc1cc(Sc2nc[nH]n2)c(O)c2ccccc12)c1ccc2ccccc2c1 |  |  | Not Active | Not Active | Not Active | 6.29 | 5.60 |  |  | Not Active |  | Retention_time [16]: 3.69 min; Retention_time [17]: 3.28 min
O=[N+]([O-])c1c(Sc2nnnn2-c2ccccc2)cc(Cl)c2nonc12 | Active | Active | Not Active | Not Active | Not Active | 5.96 | 5.80 | Active | Active | Not Active | Active | pIC50 [12]: 5.64; pIC50 [13]: 6.11
CNc1nc(-c2ccccc2)[n+](-c2ccc(C)cc2)s1.[Br-] | Active | Active | Not Active | Not Active | Not Active | 5.70 | 5.09 | Active | Active | Not Active | Active | 
O=C(O)CSc1cc(NS(=O)(=O)c2ccc(Br)cc2)c2ccccc2c1O |  |  | Not Active | Not Active | Not Active | 6.48 | 5.92 |  | Active | Active | Active | IC50 [12]: Not Active; pIC50 [13]: 6.89
